# Compound activity: PubChem, The Scripps Research Institute Molecular Screening Center
# This is a sample that favours compounds with a hit; in the whole collection about 3.3% have one here.
# ABHD4 inh: ABHD4 (mouse) inhibition, primary FP screen; Q8VD66; purified mABHD4, FP-Rh probe fluorescence polarization; inhibition, % at 8.92 µM; 0.54% of 370,000 active;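 active means inhibition exceeding the mean over every tested compound plus 3 SD, cut at about 30% in these data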;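 further: 0% = plate median of compound wells and 100% = S159A mutant with DMSO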
#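 Test system: mABHD4 protein; Read-out basis: % inhibition; Incubation: 45 min + 60 min at 25 °C; Repeats: single replicate; Technique: fluorescence polarization with parallel and perpendicular emission, 525/598 nm; Compound: 8.92 µM, single dose; Benchmarks: full inhibition S159A mutant plus DMSO, zero as sample-well median.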
# rCAG binder: binds r(CAG) RNA repeats | r(CAG) RNA repeat, TO-PRO-1 dye displacement fluorescence | inhibition, % at 3 µM | 1.3% of 370,000 active;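 active means inhibition above the plate cutoff, the mean of all test compounds on that plate plus 3 SD, cut at about 35% in these data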;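 further: 0% = DMSO alone and 100% = 100 µM mitoxantrone as full dye displacement; higher means more dye released from RNA so lower well fluorescence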
# TCR CD3 inh: inhibitors of human TCR-CD3 interaction | TAMRA-labeled TCR probe fluorescence, biochemical | inhibition, % at 9.4 µM | 0.37% of 360,000 active; in the data active means inhibition above about 19%;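 further: recombinant mutant TCR 2C K166C tagged with TAMRA read by polarization; 0% = receptor in buffer alone and 100% = receptor with positive control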
# SIAE inh: blocks human sialic acid acetylesterase; SIAE FP-Rh probe binding, fluorescence polarization; inhibition, % at 9.66 µM; Q9HAT2; 0.69% of 370,000 active;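 active means inhibition above a cutoff: mean of compounds within the control limits plus 3 SD of those, cut at about 17% in these data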;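 further: 0% = plate median of compound wells and 100% = probe without SIAE protein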
# PRMT1 FP inh: blocks human protein arginine methyltransferase 1. Q99873. recombinant PRMT1, activity-based probe fluorescence polarization. inhibition, % at 2.79 µM. 1.3% of 370,000 active. AID 652257;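 active means inhibition above about 21% made by adding two undisclosed values, limit read from the data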
# Target sequence (Q99873 whole entry, looked up): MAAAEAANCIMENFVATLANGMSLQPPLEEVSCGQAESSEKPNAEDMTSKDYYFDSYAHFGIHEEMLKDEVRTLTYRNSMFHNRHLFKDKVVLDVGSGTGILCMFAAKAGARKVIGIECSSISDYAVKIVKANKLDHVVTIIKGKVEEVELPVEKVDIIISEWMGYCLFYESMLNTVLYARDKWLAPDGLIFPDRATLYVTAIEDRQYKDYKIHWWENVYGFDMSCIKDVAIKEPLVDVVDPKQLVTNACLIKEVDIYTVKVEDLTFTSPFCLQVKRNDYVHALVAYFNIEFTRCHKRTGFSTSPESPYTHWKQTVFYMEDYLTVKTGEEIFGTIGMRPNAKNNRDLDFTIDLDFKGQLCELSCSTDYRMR
# SIAE confirm: confirmation of human SIAE inhibitors. inhibition, % at 9.66 µM. SIAE FP-Rh activity-based probe, fluorescence polarization. shares compounds with SIAE inh. 13% of 2,300 active;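 active means mean inhibition of the replicates above the hit cutoff set in the primary screen, cut at about 17% in these data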;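 further: 0% = SIAE with DMSO and probe and 100% = probe without SIAE; inhibitors lower polarization as more probe stays unbound to SIAE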
# Starred values were filed as active, the others as inactive; x = not tested or not shown.
SMILES,ABHD4 inh,rCAG binder,TCR CD3 inh,SIAE inh,PRMT1 FP inh,SIAE confirm
Cc1ccc(S(=O)(=O)NNC(=O)C(=O)NNS(=O)(=O)c2ccc(C)cc2)cc1,4,1,4,2,1,x
O=[N+]([O-])c1cccc(/C=N/n2cnnc2)c1O,2,13,0,2,-1,x
CCOC(=O)c1ccc2c(c1)n(CC)c(/C=C/Nc1ccccc1)[n+]2CC,2,5,-6,18*,-6,5
N=c1n(CCN2CCOCC2)c2ccccc2n1CC(=O)c1ccc(Cl)c(Cl)c1,-6,3,2,19*,2,3
O=C(NC1CCCC1)c1ccc(COc2ccccc2)o1,-7,3,x,-2,5,x
COc1ccc(-c2c(Cc3ccccc3)nc(NC(=O)c3ccccc3F)n2C)cc1,-13,6,x,41*,-3,3
COc1ccc(O)c(/C=N/NC(=S)Nc2cccc(S(=O)(=O)N(C)C)c2)c1,3,22,14,33*,-1,-6
COc1cc(CNc2ncnc3c2ncn3[C@H]2CN(Cc3ccc(Cl)cc3)C[C@@H](CO)O2)cc(OC)c1OC,-3,6,-5,19*,2,-4
O=C(CN1CCN(S(=O)(=O)c2ccc3c(c2)OCCO3)CC1)Nc1cccc(F)c1,2,-3,4,19*,2,0
COC(=O)C1=C2SC(C)C(=O)N2C(N)=C(C#N)C1c1ccc(OC)c(OC)c1 (stereo unspecified),-5,9,2,2,10,x
CNC[C@@H]1OCc2cnnn2CCCC(=O)N([C@@H](C)CO)C[C@H]1C,-3,-2,0,6,3,x
CCN1CCN(C(=O)C2CCN(S(=O)(=O)c3ccc(SC)cc3)CC2)CC1,2,-4,9,-3,-5,x
CC(C)=C1C2CCC1C1C(=O)N(c3ccc4c(c3)OCO4)C(=O)C21 (stereo unspecified),0,-3,-1,-1,-3,x
O=S1(=O)c2ccc(N3CCCC3)cc2Oc2ccccc2CN1Cc1cn(Cc2cccc(C(F)(F)F)c2)nn1,4,11,x,13,3,x
CCOc1ccc(NC(=O)CCN2CCN(S(=O)(=O)c3ccc(F)cc3)CC2)cc1,-7,0,0,4,4,x
CC(C)=NNc1cc([N+](=O)[O-])cc2c1C(=O)N(C)S2=O (stereo unspecified),5,9,-2,17*,13,1
O=C(O)c1cccc(-n2sc3ccccc3c2=O)c1,-9,-3,-1,18*,93*,0
CCOC(=O)[C@]12CCCC=C1N(Cc1ccc(OC)cc1)C(=O)[C@@H]2CC(=O)N1CCCC1,-1,1,x,1,-7,x
Cc1cc(N2CCCC2)n2nc(C)nc2n1,-8,2,-7,19*,-5,-3
CCOC(=O)N1CCC(NC(=O)C2CCN(C(=O)N3CC(C)Oc4ccccc43)CC2)CC1 (stereo unspecified),0,-8,-6,20*,0,-5
CC(C)C1Oc2ccccc2N(CC(=O)N2CCOCC2)C1=O (stereo unspecified),2,-2,1,27*,1,-5
COc1cccc(C=Cc2nccc3ccccc23)c1OC,2,0,3,-6,-1,x
CCN(CC)CCOc1nc(C)nc2c1oc1ccccc12,0,-1,0,18*,-3,3
COc1ccc(CN(C)C(=O)[C@@H](Cc2ccccc2)NC(=O)[C@H]2O[C@@H](n3ccc(N)nc3=O)[C@H](O)[C@@H]2O)cc1OC,-2,2,-5,48*,-2,53*
COc1ccc(OCC(=O)Nc2ccc(Cl)cc2)cc1,-4,-1,-1,-4,-2,x
SMILES,ABHD4 inh,rCAG binder,TCR CD3 inh,SIAE inh,PRMT1 FP inh,SIAE confirm
CCOc1cccc(C2C(C(=O)c3ccco3)=C(O)C(=O)N2c2nnc(C)s2)c1 (stereo unspecified),7,8,3,-2,16,x
CCOc1ccc(Cl)cc1/C=C1/C(=O)ON=C1C,5,3,0,18*,0,1
CCCCCCC(=O)NC1CCCCN(Cc2ccc(Cl)cc2)C1=O (stereo unspecified),1,0,x,-2,-3,x
COc1ccc2[nH]c3c(N4CCC(O)(c5cccc(C(F)(F)F)c5)CC4)ncnc3c2c1,18,2,-4,18*,2,15
CCOc1ccc(CCNS(=O)(=O)c2cccc3nsnc23)cc1OCC,6,-8,7,17*,1,-1
O=C(Cc1cccc(NC(=O)C2CCN(C(=O)C3CCCCC3)CC2)c1)Nc1cccc(C(=O)N2CCCCC2)c1,5,4,7,6,-1,x
COCCOC(=O)N(C)C[C@@H]1OCCCC[C@H](C)Oc2ccc(NC(=O)Nc3ccccc3)cc2C(=O)N([C@@H](C)CO)C[C@H]1C,2,x,x,0,-4,x
COc1ccccc1CNC(=O)C1CCCN(S(C)(=O)=O)C1 (stereo unspecified),4,-3,5,23*,0,-1
C1=C(CCNc2ncnc3c2[nH]c2ccccc23)CCCC1,25,8,0,23*,-2,22*
O=S(=O)(Nc1ccc(Br)cc1)c1cccc(NC(=S)NCCN2CCOCC2)c1,2,20,0,4,5,x
CCN(CC(=O)c1c(N)n(C)c(=O)n(C)c1=O)c1cccc2ccccc12,13,9,-5,20*,1,7
Cn1c(=O)n(Cc2ccccc2)c(=O)c2c1nc1n2CCN1Cc1ccco1,-1,-8,3,19*,-2,4
COc1ccc(S[C@]2(C(=O)N3CCCC3)CC(=O)N(C(=O)/C=C/c3ccccc3)[C@@H]2c2ccc(OC)cc2)cc1,-10,13,x,-5,8,x
O=C(O)CCN1CC2([N+](=O)[O-])C=CC(=O)C([N+](=O)[O-])(C1)C2CC(=O)c1ccccc1 (stereo unspecified),27,34,-3,17*,11,3
NC(=O)c1ccc(NCCc2ccccc2)c([N+](=O)[O-])c1,3,0,8,-5,-3,x
Nc1ncnc2c1ncn2[C@@H]1O[C@H](C(=O)N2CCC[C@@H]2C(=O)OCc2ccccc2)[C@@H](O)[C@H]1O,-6,0,11,28*,0,19*
O=C(NCCO)C1(C(=O)C2CC2)CC(c2ccccc2C(F)(F)F)=NO1 (stereo unspecified),3,3,x,-3,0,x
C[C@@H]1CCN(C2CC2)S(=O)(=O)c2ccc(N3CCC[C@H]3CO)cc2O1,3,7,x,0,1,x
O=C(NCc1ccccn1)C(=O)NCC1OCCN1S(=O)(=O)c1ccc(F)cc1 (stereo unspecified),0,3,0,19*,-4,4
COc1cc(/C=C/C(=O)O)cc(S(=O)(=O)N2CCc3ccccc32)c1OC,4,7,-1,19*,-3,-6
Cn1c(SCC(=O)Nc2ccc(C(=O)O)cc2)nnc1-c1ccccn1,-1,1,x,-3,2,x
COC(=O)[C@H](C)NC(=O)[C@H](CC(C)C)NC(=O)OC(C)(C)C,-2,2,x,-4,3,x
COc1ccc(CCNC(=O)CSC2=NS(=O)(=O)c3cc(F)ccc3N2)cc1OC,-1,6,5,-4,-2,x
COc1ccccc1NS(=O)(=O)c1cc(NC(=O)c2sccc2C)ccc1N1CCOCC1,-15,8,-7,-24,4,x
CC(=O)OCC1=C(C(=O)O)N2C(=O)C(NC(=O)C(C)Cn3cc(Cl)cn3)C2SC1 (stereo unspecified),0,3,8,3,19,x
CCCc1nc2ccc(Cl)cn2c1Cc1ccc(C)cc1,6,2,5,18*,-1,4
CCc1nnc(NC(=O)c2ccc(S(=O)(=O)N3CCCC(C)C3)cc2)s1 (stereo unspecified),2,0,12,0,-2,x
